Measured values: ChEMBL document CHEMBL1155278, “3,4-Diaryl-isoxazoles and -imidazoles as potent dual inhibitors of p38alpha mitogen activated protein kinase and casein kinase 1delta” (J Med Chem, 2009)

Columns and labels:
[1] = molecular target: Mitogen-activated protein kinase 9 (Homo sapiens) (UniProt P45984); assay: Inhibition of JNK2 at 0.1 uM by Cherenkov counting in presence of 20 uM ATP
Procedure, shortened: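 Single-concentration selectivity screen at 0.1 μM against a panel of 76 protein kinases. Each kinase was run at an ATP level approximating its Km for ATP. Output is mean residual activity as % of the control assay without compound, n = 3 ± SD.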

[2] = molecular target: T1, Dual specificity tyrosine-phosphorylation-regulated kinase 3 (Homo sapiens) (UniProt O43781); assay: Inhibition of DYRK3 assessed as residual activity at 0.1 uM by Cherenkov counting relative to control in presence of 5 uM ATP
T1 sequence (whole entry): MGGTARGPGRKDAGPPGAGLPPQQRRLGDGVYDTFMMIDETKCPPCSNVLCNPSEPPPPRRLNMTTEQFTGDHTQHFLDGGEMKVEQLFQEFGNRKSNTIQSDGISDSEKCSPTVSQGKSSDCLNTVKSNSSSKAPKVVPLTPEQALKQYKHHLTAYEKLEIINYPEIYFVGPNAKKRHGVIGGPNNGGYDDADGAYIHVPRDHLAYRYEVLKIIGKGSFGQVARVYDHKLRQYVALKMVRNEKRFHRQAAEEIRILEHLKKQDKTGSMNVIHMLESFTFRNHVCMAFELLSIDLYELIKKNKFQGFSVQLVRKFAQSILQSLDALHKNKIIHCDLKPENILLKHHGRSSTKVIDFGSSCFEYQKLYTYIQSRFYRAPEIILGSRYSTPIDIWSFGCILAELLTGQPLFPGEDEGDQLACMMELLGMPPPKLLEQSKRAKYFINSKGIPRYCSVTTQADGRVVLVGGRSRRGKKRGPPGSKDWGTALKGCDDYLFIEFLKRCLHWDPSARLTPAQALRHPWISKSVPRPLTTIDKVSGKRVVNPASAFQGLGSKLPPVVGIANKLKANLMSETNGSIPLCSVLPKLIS
Procedure, shortened: (§1)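 Single-concentration screen at 0.1 µM across a panel of 76 protein kinases. Each kinase was run at an ATP concentration approximating its ATP Km. Results are % mean residual activity versus control assays without compound (n = 3 ± SD).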

[3] = molecular target: T2, MAP kinase-activated protein kinase 5 (Homo sapiens) (UniProt Q8IW41); assay: Inhibition of PRAK assessed as residual activity at 0.1 uM by Cherenkov counting relative to control in presence of 20 uM ATP
T2 sequence (whole entry): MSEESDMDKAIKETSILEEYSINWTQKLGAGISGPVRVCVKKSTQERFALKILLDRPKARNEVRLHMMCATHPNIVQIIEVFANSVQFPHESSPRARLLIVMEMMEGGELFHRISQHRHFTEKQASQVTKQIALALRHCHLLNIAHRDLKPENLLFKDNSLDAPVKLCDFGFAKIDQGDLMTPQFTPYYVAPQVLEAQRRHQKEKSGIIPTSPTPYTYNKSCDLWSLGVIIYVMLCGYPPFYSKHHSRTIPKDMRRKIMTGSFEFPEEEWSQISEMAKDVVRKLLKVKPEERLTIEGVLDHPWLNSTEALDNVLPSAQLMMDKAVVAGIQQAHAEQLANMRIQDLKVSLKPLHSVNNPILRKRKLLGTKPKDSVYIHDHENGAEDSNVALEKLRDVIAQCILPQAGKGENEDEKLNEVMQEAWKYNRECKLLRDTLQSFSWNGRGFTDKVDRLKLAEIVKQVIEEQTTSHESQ
Procedure, shortened: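 Single-concentration screen at 0.1 μM in a 76-kinase panel. ATP for each kinase was set near its Km for ATP. Residual activity is given as a percentage of control assays without compound, mean of n = 3 ± SD.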

[4] = molecular target: T3, Serine/threonine-protein kinase Chk1 (Homo sapiens) (UniProt O14757); assay: Inhibition of CHK1 assessed as residual activity at 0.1 uM by Cherenkov counting relative to control in presence of 20 uM ATP; procedure, shortened: as §1
T3 sequence (whole entry): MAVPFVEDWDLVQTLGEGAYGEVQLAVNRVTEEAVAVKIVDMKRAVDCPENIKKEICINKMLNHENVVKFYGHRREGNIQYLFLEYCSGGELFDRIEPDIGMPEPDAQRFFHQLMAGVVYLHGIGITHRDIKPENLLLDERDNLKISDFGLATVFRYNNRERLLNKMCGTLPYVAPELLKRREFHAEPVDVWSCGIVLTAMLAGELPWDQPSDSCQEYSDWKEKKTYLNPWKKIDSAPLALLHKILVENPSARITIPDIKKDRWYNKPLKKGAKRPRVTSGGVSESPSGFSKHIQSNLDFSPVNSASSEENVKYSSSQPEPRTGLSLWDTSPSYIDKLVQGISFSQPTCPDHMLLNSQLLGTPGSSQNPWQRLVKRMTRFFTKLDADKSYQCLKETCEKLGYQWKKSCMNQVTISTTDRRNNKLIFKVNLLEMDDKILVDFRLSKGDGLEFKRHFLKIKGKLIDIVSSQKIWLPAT

[5] = molecular target: Homeodomain-interacting protein kinase 2 (Homo sapiens) (UniProt Q9H2X6); assay: Inhibition of HIPK2 assessed as residual activity at 10 uM by Cherenkov counting relative to control in presence of 5 uM ATP
Procedure, shortened: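 Single-point profiling at 10 µM in a panel of 78 protein kinases. Kinase activity is expressed as a percentage relative to control assays without compound.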

[6] = molecular target: MAP kinase-interacting serine/threonine-protein kinase 2 (Homo sapiens) (UniProt Q9HBH9); assay: Inhibition of MNK2 assessed as residual activity at 10 uM by Cherenkov counting relative to control in presence of 50 uM ATP
[7] = molecular target: T4, Serine/threonine-protein kinase Nek2 (Homo sapiens) (UniProt P51955); assay: Inhibition of NEK2a assessed as residual activity at 10 uM by Cherenkov counting relative to control in presence of 50 uM ATP
T4 sequence (whole entry): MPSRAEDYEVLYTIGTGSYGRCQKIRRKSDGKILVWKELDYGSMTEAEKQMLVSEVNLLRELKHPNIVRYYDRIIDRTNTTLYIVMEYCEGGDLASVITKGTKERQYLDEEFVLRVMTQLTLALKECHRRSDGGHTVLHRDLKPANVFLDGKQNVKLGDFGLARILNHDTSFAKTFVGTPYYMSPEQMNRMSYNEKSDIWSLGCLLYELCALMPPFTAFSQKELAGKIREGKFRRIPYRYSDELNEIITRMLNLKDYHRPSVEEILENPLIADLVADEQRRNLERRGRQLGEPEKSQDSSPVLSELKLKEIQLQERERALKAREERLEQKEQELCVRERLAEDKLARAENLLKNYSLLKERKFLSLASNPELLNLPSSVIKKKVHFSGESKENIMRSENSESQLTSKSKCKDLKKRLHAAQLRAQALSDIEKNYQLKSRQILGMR

[8] = molecular target: Casein kinase I isoform delta (Homo sapiens, UniProt P48730); assay: Inhibition of CK1delta at 10 uM by Cherenkov counting in presence of 20 uM ATP
[9] = molecular target: Dual specificity mitogen-activated protein kinase kinase 1 (Homo sapiens) (UniProt Q02750); assay: Inhibition of MKK1 assessed as residual activity at 10 uM by Cherenkov counting relative to control in presence of 5 uM ATP
Chain of Dual specificity mitogen-activated protein kinase kinase 1 (Homo sapiens) (Q02750 whole entry): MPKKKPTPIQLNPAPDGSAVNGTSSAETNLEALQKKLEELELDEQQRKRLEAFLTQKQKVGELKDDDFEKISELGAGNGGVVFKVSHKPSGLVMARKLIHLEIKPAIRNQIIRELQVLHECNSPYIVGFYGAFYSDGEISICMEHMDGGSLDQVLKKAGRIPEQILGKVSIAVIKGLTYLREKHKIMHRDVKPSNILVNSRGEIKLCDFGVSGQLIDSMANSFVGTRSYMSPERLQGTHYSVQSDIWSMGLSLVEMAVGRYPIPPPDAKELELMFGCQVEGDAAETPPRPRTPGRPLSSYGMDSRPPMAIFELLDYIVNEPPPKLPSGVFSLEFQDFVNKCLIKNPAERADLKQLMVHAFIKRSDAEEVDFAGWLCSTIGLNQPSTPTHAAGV

Chain of Mitogen-activated protein kinase 9 (Homo sapiens) (P45984 whole entry, looked up): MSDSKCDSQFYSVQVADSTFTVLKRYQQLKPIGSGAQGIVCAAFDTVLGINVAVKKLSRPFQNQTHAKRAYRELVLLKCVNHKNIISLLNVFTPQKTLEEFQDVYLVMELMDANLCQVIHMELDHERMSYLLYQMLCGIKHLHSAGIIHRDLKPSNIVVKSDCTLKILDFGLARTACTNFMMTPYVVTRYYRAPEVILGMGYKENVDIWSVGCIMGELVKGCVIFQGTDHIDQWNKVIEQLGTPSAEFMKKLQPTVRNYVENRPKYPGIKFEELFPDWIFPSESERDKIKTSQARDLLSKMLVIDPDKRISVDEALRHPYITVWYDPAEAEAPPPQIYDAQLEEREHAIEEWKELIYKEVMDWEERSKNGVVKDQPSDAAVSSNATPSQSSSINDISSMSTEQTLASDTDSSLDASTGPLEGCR
Chain of MAP kinase-interacting serine/threonine-protein kinase 2 (Homo sapiens) (Q9HBH9 whole entry, looked up): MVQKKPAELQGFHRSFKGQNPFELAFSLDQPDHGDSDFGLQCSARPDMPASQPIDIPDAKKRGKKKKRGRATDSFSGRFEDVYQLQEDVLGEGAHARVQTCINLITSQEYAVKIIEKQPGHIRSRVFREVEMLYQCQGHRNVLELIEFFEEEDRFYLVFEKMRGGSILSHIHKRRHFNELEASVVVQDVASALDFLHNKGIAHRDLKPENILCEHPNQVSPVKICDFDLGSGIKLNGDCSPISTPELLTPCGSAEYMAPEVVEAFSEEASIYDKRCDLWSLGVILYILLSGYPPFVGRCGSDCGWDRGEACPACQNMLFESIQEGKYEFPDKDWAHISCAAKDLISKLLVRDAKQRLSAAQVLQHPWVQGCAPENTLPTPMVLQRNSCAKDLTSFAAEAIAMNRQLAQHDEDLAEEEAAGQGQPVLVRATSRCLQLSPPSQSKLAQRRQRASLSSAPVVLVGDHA
Chain of Homeodomain-interacting protein kinase 2 (Homo sapiens) (Q9H2X6 whole entry, looked up): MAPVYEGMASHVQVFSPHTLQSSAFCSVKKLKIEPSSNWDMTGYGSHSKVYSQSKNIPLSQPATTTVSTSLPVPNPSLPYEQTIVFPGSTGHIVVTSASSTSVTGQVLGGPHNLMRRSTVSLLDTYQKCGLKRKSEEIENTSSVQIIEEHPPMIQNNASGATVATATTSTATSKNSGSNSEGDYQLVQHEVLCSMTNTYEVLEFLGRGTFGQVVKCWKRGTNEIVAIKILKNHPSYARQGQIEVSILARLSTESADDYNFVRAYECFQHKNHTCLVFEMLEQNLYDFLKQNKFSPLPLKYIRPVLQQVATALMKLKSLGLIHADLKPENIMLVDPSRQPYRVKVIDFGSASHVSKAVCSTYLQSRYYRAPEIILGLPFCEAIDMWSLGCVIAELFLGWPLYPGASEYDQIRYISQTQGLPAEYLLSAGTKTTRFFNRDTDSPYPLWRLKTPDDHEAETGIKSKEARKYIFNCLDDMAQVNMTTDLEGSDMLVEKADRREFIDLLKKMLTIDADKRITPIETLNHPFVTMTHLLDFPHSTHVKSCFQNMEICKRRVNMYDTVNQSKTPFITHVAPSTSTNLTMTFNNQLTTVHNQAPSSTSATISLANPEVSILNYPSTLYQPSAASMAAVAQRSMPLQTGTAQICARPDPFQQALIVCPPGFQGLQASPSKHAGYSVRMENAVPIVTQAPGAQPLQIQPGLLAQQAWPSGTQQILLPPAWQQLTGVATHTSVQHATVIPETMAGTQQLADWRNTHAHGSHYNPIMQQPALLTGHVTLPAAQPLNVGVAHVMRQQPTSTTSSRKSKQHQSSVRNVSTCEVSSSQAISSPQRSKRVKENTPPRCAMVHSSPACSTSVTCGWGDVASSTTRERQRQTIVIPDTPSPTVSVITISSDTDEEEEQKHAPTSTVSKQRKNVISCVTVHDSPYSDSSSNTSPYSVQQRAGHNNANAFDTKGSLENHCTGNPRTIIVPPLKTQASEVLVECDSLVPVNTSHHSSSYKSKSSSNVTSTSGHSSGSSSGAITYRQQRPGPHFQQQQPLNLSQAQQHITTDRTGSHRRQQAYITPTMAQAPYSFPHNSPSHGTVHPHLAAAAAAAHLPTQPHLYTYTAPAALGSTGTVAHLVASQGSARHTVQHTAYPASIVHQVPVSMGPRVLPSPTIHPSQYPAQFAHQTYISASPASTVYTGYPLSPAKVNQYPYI
Chain of Casein kinase I isoform delta (P48730 whole entry, looked up, canonical isoform): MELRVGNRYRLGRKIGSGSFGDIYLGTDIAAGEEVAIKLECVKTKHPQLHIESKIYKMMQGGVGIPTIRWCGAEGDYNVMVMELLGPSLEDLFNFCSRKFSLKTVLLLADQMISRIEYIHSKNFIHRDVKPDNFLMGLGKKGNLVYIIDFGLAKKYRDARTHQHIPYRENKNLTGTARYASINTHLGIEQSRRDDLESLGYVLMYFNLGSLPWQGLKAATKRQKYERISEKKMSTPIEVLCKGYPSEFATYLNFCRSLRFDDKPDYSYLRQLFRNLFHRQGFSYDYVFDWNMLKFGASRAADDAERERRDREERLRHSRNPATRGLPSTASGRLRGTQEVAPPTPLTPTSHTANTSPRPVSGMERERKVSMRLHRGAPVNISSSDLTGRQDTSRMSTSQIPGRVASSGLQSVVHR

Row | inhibition [1] | Activity [2] | Activity [3] | Activity [4] | Activity [5] | Activity [6] | Activity [7] | inhibition [8] | Activity [9] | Structure (SMILES)
1 | 88% | 90% | 101% | 88% |  |  |  |  |  | COc1ccc(/C=C/C(=O)Nc2cc(-c3[nH]c([S+](C)[O-])nc3-c3ccc(F)cc3)ccn2)c(OC)c1 (stereo not drawn)
2 |  |  |  |  | 103% | 101% | 96% | 40% | 88% | CC(C)c1noc(-c2ccc(F)cc2)c1-c1ccncc1
3 |  |  |  |  | 103% | 110% | 98% | 90% | 76% | CC(C)c1onc(-c2ccc(F)cc2)c1-c1ccncc1
4 | 69% | 104% | 83% | 80% |  |  |  |  |  | COc1ccc(/C=C/C(=O)Nc2cc(-c3[nH]c(SC)nc3-c3ccc(F)cc3)ccn2)c(OC)c1
